According to ChEMBL document CHEMBL4665651, “Design, synthesis, and biological evaluation of some novel 4-aminoquinazolines as Pan-PI3K inhibitors” (Bioorg Med Chem, 2019):
pIC50: −log10 of the molar value.

Legend:
[1] = molecular target: Epidermal growth factor receptor (Homo sapiens, UniProt P00533); assay: Inhibition of EGFR (unknown origin) using FAM-labeled peptide as substrate incubated for 10 mins followed by substrate addition and measured after 1 hr by mobility shift assay
Summary of the method: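 Mobility shift assay in 50 mM HEPES pH 7.5, 10 mM MgCl₂, 2 mM DTT, 0.0015% Brij35. Compound in 10-point DMSO dilution, run in duplicate. Enzyme preincubated with compound 10 min at room temperature. FAM-labeled peptide and ATP then added and reaction run at 28 °C for 1 h. Stopped with EDTA buffer; conversion turned into percent inhibition and fitted to a Hill equation for IC50.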

MCF7 [2] = assay: Induction of apoptosis in human MCF7 cells assessed as viable cells at 0.2 uM incubated for 48 hrs by annexin V-FITC and propidium iodide staining based flow cytometry analysis (reference value: 87.7 %); assay type: functional; conditions: read-out: Activity
MCF7 [3] = assay: Inhibition of PI3K in human MCF7 cells assessed as Akt phosphorylation by Western blot analysis; assay type: cell-based; conditions: dose microM 0.1-10
Summary of the method: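 MCF-7 cells treated at 0.1, 1 and 10 μM, then washed in cold PBS and lysed in RIPA buffer with protease and phosphatase inhibitors. Equal protein run on 10% SDS-PAGE and transferred to PVDF. Blots probed for total Akt and phospho-Akt (Ser473), with GAPDH as loading control.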

[4] = molecular target: Phosphatidylinositol 4,5-bisphosphate 3-kinase catalytic subunit gamma isoform (Homo sapiens, UniProt P48736); assay: Inhibition of PI3Kgamma (unknown origin) using lipid as substrate incubated for 15 mins followed by substrate addition and measured after 60 mins ADPGloTM reagent based assay
Chain of Phosphatidylinositol 4,5-bisphosphate 3-kinase catalytic subunit gamma isoform (P48736 whole entry, canonical isoform): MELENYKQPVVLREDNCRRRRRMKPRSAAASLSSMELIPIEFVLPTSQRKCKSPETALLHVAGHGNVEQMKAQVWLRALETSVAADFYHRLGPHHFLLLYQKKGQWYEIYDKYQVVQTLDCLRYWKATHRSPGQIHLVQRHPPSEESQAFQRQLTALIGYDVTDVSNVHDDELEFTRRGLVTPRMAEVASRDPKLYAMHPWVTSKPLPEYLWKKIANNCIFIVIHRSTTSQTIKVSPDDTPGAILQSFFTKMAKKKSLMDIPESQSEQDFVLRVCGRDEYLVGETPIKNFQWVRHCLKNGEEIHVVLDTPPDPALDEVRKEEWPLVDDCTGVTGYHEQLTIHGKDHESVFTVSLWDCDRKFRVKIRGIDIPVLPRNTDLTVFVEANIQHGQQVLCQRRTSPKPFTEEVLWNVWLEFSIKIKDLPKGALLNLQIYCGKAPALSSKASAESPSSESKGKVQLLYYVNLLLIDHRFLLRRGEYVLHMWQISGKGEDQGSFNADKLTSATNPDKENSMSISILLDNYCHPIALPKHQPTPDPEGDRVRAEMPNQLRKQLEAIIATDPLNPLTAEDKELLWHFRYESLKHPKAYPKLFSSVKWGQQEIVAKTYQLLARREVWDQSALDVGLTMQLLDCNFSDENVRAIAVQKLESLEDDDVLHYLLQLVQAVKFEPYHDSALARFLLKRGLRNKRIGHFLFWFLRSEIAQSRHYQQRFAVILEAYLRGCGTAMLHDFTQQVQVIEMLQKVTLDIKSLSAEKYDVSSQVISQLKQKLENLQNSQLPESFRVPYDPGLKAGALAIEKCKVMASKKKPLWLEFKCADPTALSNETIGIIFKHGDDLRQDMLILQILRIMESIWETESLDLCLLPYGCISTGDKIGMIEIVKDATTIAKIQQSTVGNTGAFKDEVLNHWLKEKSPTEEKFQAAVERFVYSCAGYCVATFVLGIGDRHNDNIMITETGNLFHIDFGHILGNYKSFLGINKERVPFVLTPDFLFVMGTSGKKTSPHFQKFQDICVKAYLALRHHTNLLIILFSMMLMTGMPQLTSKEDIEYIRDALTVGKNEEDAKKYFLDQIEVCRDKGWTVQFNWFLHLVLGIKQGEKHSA
Summary of the method: (§1)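 ADP-Glo luminescent readout of ADP formed. Isoforms tested: p110α/p85α, p110β/p85α, p120γ and p110δ/p85α, each in PI3K reaction buffer with lipid substrate. Enzyme preincubated with compound for 15 min at room temperature. Reaction started with 250 μM ATP stock and run 60 min at room temperature. ADP-Glo reagent added for 40 min, then detection reagent for 40 min. IC50 from normalized nonlinear dose–response fit.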

MCF7 [5] = assay: Induction of apoptosis in human MCF7 cells assessed as early apoptotic cells at 0.4 uM incubated for 48 hrs by annexin V-FITC and propidium iodide staining based flow cytometry analysis (reference value: 2.7 %); assay type: functional
MCF7 [6] = assay: Induction of apoptosis in human MCF7 cells assessed as necrotic cells at 0.8 uM incubated for 48 hrs by annexin V-FITC and propidium iodide staining based flow cytometry analysis (reference value: 0.3 %); assay type: functional
MCF7 [7] = assay: Induction of apoptosis in human MCF7 cells assessed as early apoptotic cells at 0.2 uM incubated for 48 hrs by annexin V-FITC and propidium iodide staining based flow cytometry analysis (reference value: 2.7 %); assay type: functional
[8] = molecular target: Phosphatidylinositol 4,5-bisphosphate 3-kinase catalytic subunit beta isoform (Homo sapiens, UniProt P42338); assay: Inhibition of PI3Kbeta (unknown origin) using lipid as substrate incubated for 15 mins followed by substrate addition and measured after 60 mins ADPGloTM reagent based assay
Chain of Phosphatidylinositol 4,5-bisphosphate 3-kinase catalytic subunit beta isoform (P42338 whole entry, canonical isoform): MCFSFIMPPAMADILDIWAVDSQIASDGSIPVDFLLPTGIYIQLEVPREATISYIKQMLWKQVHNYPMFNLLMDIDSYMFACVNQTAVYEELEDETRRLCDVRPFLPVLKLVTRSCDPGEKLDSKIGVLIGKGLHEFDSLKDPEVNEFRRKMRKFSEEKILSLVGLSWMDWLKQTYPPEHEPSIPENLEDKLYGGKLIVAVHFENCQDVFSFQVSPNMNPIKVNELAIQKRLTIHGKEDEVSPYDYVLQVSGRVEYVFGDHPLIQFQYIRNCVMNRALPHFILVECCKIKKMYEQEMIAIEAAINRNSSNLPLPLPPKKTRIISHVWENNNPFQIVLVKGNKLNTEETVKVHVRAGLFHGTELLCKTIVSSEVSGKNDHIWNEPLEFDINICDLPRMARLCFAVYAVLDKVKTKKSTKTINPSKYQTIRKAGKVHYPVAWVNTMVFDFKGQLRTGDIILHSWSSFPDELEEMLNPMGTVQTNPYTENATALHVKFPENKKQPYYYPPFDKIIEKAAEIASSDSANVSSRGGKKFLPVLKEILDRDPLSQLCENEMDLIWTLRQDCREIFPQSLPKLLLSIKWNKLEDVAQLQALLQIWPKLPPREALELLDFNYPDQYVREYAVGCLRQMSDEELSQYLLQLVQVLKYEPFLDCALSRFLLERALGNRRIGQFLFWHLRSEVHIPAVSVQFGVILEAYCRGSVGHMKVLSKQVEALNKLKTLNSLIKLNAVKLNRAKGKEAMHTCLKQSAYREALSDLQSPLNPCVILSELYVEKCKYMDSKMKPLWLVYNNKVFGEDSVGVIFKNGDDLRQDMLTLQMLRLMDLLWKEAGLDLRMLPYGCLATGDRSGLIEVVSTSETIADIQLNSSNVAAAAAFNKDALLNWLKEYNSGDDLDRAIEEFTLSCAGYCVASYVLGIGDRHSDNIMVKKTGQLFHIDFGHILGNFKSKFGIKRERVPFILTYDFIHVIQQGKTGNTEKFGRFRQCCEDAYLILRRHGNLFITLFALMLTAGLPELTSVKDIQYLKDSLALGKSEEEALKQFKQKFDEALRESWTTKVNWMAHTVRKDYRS
Summary of the method: as §1, with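 “temperature.” for “temperature. Reaction started with 250 μM ATP stock and run 60 min at room temperature.”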

[9] = molecular target: Phosphatidylinositol 4,5-bisphosphate 3-kinase catalytic subunit alpha isoform (Homo sapiens, UniProt P42336); assay: Inhibition of PI3Kalpha (unknown origin) using lipid as substrate incubated for 15 mins followed by substrate addition and measured after 60 mins ADPGloTM reagent based assay
Chain of Phosphatidylinositol 4,5-bisphosphate 3-kinase catalytic subunit alpha isoform (P42336 whole entry, canonical isoform): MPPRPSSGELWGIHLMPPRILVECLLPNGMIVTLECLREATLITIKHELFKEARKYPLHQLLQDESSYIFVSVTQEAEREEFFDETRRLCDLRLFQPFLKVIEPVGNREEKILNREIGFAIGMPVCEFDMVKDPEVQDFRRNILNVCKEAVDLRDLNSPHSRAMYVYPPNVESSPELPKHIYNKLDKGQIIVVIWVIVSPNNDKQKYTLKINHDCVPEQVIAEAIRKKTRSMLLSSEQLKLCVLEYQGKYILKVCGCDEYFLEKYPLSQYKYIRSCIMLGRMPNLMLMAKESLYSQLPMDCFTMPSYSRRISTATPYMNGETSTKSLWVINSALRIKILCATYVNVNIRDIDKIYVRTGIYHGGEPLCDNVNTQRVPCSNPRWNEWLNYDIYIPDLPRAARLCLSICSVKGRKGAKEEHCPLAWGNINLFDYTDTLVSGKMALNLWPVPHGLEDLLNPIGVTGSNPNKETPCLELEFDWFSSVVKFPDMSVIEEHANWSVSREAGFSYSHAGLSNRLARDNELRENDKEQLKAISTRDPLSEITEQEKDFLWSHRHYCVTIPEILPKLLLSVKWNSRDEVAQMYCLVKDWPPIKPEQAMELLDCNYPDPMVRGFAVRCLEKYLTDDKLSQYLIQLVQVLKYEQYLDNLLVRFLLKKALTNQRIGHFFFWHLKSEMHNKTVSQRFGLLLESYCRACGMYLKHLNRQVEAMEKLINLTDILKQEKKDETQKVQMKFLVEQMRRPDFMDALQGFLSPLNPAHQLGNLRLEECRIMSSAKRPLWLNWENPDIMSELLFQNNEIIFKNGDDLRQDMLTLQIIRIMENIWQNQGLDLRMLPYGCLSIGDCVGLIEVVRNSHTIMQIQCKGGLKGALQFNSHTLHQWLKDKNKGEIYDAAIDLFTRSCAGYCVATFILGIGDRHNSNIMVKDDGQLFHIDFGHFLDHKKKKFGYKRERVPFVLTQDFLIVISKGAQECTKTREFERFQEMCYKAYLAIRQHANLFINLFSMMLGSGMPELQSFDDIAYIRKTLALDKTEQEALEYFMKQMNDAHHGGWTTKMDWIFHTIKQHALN
Summary of the method: as §1, with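 “temperature.” for “temperature. Reaction started with 250 μM ATP stock and run 60 min at room temperature.”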

MCF7 [10] = assay: Induction of apoptosis in human MCF7 cells assessed as necrotic cells at 0.4 uM incubated for 48 hrs by annexin V-FITC and propidium iodide staining based flow cytometry analysis (reference value: 0.3 %); assay type: functional

Chain of Epidermal growth factor receptor (P00533 whole entry): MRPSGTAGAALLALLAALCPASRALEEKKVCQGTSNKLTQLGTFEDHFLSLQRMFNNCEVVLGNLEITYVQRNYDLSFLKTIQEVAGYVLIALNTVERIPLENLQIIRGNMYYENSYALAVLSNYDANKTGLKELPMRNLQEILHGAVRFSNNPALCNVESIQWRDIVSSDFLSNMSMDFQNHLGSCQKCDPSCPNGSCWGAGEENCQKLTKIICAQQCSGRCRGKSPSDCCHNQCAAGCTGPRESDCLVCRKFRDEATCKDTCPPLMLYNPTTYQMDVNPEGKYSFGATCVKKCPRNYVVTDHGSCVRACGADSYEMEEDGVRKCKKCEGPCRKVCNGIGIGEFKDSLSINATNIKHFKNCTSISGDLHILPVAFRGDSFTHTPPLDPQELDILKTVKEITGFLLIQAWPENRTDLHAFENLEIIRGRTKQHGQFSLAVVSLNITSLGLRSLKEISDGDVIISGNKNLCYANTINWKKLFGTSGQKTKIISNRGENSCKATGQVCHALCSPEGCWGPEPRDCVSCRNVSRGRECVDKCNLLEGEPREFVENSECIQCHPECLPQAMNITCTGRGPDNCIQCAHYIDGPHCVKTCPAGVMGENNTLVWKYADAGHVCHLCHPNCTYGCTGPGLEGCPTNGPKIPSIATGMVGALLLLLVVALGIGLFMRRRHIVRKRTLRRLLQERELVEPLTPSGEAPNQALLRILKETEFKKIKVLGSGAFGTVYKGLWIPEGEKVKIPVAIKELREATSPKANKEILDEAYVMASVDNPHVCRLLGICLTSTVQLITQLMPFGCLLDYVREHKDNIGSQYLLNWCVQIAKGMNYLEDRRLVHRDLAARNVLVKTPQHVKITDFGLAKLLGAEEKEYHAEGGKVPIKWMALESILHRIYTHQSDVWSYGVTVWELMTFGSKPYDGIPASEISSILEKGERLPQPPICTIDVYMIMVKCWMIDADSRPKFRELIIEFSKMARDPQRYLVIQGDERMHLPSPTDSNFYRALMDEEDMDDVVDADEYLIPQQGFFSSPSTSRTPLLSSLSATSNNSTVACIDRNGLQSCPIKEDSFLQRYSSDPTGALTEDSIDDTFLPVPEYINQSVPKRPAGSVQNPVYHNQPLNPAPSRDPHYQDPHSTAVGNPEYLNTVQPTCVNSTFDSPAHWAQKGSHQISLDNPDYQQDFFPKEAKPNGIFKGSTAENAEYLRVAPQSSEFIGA

- pIC50 [1]: < 5.00
- pIC50 [4]: 9.24
- pIC50 [8]: 8.52
- pIC50 [9]: 9.70
SMILES: COc1ncc(-c2ccc3ncnc(Nc4cnn(CCO)c4)c3c2)cc1NS(=O)(=O)c1ccc(F)cc1F
- viability at 0.2 µM (MCF7 [2]): 74.7%
- inhibition (MCF7 [3]): Dose-dependent effect
- Activity (MCF7 [5]): 3.8%
- Activity (MCF7 [6]): 2.7%
- Activity (MCF7 [7]): 2.8%
- Activity (MCF7 [10]): 2.6%
